Values belong to the compound of their own block, whether it stands above or below them.
How the values were obtained:
MRGPRX1 [1] = details: NIH MLPCN; cited from earlier work
human MRGPRX1 [2] = target: T1, human MRGPRX1 (Homo sapiens, UniProt Q96LB2); format: cell-based; details: MRGPRX1 PAM potency
Outline: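 Stable human MRGPRX1 HEK293 cells seeded at 25,000/well and grown 2 days. Loaded with 2 μM Fluo-4 AM plus 1% Trypan Red in HBSS for 50 min at 37°C, then 10 min at room temperature. Serial HBSS dilutions of test compound added with EC20 BAM8–22; FLIPR read for 2 min as max–min fluorescence. […] Mean ± SEM, ≥3 experiments in quadruplicate.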

[3] = Metabolite identification in human liver microsomes; format: in vitro ADME; details: 60 min
human MRGPRX1 [4] = target: T1, human MRGPRX1; assay: MRGPRX1 intrinsic agonist activity in the absence of BAM8–22; format: cell-based; details: at concentrations up to 100 μM in the absence of BAM8–22
Outline: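 Same stable human MRGPRX1 HEK293 FLIPR format: 25,000 cells/well for 2 days, then 2 μM Fluo-4 AM with 1% Trypan Red in HBSS for 50 min at 37°C and 10 min at room temperature. Serially diluted test compound added in HBSS alone, with HBSS as negative control and BAM8–22 as positive control. Max–min fluorescence recorded over 2 min.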

[5] = In vivo pharmacokinetics in mice after oral administration; details: for Kp: male, CD-1, mouse, po, 100 mg/kg, Tissue-to-plasma ratio (by AUC)
Outline: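 Male CD1 mice (25–30 g, n=3) dosed by oral gavage at 100 mg/kg in 5% dimethylacetamide/10% Cremophor EL/10% Tween80/25% PEG400/50% water. Killed at 0.25–6 h; cardiac blood taken to plasma, spinal cord and brain flash-frozen. Acetonitrile extraction with losartan internal standard, then LC/MS/MS. Calibration 0.01–10 nmol/mL in naïve matrix, 1/x-weighted linear regression.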

MRGPRX2 = target: T2, MRGPRX2 (Homo sapiens, UniProt Q96LB1); format: cell-based
T2 sequence (Q96LB1 1-330): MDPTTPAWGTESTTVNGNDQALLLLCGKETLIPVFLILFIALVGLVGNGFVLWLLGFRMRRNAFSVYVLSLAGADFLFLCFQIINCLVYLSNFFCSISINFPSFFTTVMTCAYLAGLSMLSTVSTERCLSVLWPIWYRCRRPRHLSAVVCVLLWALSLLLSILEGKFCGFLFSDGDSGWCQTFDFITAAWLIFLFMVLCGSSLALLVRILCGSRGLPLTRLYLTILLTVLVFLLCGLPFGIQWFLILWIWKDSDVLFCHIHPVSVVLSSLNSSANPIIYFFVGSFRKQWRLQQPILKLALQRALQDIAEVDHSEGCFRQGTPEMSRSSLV

[6] = tested on: panel of 44 selected targets (Eurofins Cerep SafetyScreen 44); assay: Off-target panel of 44 selected targets; details: at 10 μM
hERG channel = hERG channel (Homo sapiens, UniProt Q12809); assay: hERG channel in Eurofins Cerep SafetyScreen 44; details: at 10 μM
humanized MRGPRX1 mice [7] = format: in vivo; details: 100 mg/kg oral, 0–1 hour post-drug
naïve MRGPRX1 mice [8] = assay: Open field test in naïve MRGPRX1 mice; format: in vivo; details: 100 mg/kg, po, compared to pre-drug
naïve MRGPRX1 mice [9] = assay: Rotarod test in naïve MRGPRX1 mice; format: in vivo; details: 100 mg/kg, po, vs vehicle-treated group and pre-treatment values
humanized MRGPRX1 mice [10] = assay: Sciatic nerve chronic constriction injury; format: in vivo; details: 100 mg/kg, po
Outline: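 Humanized MRGPRX1 mice of both sexes (2–3 months, 20–30 g) under 2% isoflurane; left sciatic nerve loosely ligated with three sutures proximal to the branching point. Test compound given at 100 mg/kg po, vehicle as control. Hargreaves heat paw withdrawal latency measured before and after dosing on days 12 and 26 post-CCI (n=4–5/group). Two-way mixed-model ANOVA with Bonferroni; mean + SD.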

MRGPRX1 [11] = details: cited from earlier work
[12] = spinal cord, 100 mg/kg po (table)

T1 sequence (Q96LB2 whole entry): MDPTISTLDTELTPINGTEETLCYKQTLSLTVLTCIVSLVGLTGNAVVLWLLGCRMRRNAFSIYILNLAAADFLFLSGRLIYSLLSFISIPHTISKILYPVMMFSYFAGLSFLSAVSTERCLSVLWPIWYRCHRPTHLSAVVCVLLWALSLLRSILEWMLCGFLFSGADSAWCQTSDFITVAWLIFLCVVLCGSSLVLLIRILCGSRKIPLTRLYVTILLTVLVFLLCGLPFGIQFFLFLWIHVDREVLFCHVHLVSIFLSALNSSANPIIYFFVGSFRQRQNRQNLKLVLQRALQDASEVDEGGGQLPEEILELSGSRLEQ
Sequence of hERG channel (Q12809 whole entry): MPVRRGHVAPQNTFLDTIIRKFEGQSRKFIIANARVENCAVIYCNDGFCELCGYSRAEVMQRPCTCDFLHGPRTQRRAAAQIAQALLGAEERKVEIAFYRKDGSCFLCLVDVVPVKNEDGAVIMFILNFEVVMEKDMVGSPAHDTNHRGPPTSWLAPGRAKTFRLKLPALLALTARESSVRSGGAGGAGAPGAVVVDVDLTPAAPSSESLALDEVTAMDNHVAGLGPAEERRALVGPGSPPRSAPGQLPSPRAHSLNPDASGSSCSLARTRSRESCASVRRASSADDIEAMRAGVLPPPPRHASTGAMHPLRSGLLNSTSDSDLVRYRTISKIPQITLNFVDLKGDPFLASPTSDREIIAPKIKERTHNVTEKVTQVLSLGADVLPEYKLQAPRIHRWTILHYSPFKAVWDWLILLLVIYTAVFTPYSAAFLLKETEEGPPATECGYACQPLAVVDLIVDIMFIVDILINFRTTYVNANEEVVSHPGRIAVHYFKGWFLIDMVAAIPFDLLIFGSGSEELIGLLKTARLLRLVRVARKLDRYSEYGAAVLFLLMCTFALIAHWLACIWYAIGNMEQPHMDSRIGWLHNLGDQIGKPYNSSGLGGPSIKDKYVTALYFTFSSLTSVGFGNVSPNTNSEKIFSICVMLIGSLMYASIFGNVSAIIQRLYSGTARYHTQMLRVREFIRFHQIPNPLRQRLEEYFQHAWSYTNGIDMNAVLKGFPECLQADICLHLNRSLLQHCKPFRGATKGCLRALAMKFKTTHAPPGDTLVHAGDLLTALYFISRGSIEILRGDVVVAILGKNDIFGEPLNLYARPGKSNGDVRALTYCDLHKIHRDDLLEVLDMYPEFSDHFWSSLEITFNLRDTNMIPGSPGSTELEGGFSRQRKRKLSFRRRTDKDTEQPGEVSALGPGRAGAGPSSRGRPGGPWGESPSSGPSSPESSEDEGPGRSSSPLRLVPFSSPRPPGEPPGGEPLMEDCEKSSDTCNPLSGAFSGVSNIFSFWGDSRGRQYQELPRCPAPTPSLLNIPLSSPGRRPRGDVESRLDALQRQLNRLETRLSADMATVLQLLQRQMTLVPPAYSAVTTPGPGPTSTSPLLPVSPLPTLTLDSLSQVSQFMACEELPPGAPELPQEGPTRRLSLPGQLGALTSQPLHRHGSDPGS

Structure (SMILES): Cc1ccccc1Oc1ncnc2sccc12 [Compound 1b, 4-(o-Tolyloxy)thieno[2,3-d]pyrimidine]
allosteric MRGPRX1 activator activity (MRGPRX1 [1]): active allosteric MRGPRX1 activator

fold loss in potency compared to 1b (human MRGPRX1 [2]): 4 fold
Structure (SMILES): Cc1sc2ncnc(Oc3ccccc3)c2c1C [Compound 1c, 5,6-Dimethyl-4-phenoxythieno[2,3-d]pyrimidine]

Structure (SMILES): Cc1sc2ncnc(Oc3ccccc3F)c2c1C [Compound 1f, 4-(2-Fluorophenoxy)-5,6-dimethylthieno[2,3-d]pyrimidine]
major metabolite identification [3]: insertion of an oxygen atom into the parent compound

Structure (SMILES): CC(C)(C)c1sc2ncnc(Oc3ccccc3OC(F)(F)F)c2c1-c1ccc(Cl)c(Cl)c1 [Compound 1t, 6-tert-butyl-5-(3,4-dichlorophenyl)-4-(2-(trifluoromethoxy)phenoxy)thieno[2,3-d]pyrimidine]
intrinsic agonist activity (human MRGPRX1 [4]): no intrinsic agonist activity | Cmax in the spinal cord relative to the EC50 value ([5]; 100 mg/kg po): more than 40 fold | Cmax ([5]; brain, 100 mg/kg po): 0.82 ± 0.05 nmol·h/g | Kp ([5]; brain/plasma, brain, 100 mg/kg po): 0.022 | Kp ([5]; spinal cord/plasma, spinal cord, 100 mg/kg po): 0.127 | AUC0-last [5, 12]: 13.79 ± 0.14 nmol·h/g | Cmax [5, 12]: 4.60 ± 0.60 nmol·h/g | selectivity for MRGPRX1 over MRGPRX2 (MRGPRX2): at least 50 fold | MRGPRX2 PAM activity (MRGPRX2; at 5 μM, in presence of EC20 concentration of C48/80): no MRGPRX2 PAM activity | inhibition of 5 of the 44 targets [6]: 50−64% | inhibition of hERG channel (hERG channel): more than 50% | itch side effects (spontaneous scratch bouts) (humanized MRGPRX1 mice [7]): lack of spontaneous scratch bouts | overt adverse effects (humanized MRGPRX1 mice [7]; compared to vehicle): no overt adverse effects | exploratory performance in the open field test (naïve MRGPRX1 mice [8]): neither compound 1t (100 mg/kg, po) nor vehicle significantly impaired exploratory performance | performance on the rotarod test (naïve MRGPRX1 mice [9]): no difference in performance on the rotarod test | ipsilateral paw withdrawal latency (PWL) to radiant heat (humanized MRGPRX1 mice [10]; 1 and 2 hours post-drug on day 12 post-injury): significantly increased ipsilateral PWLs from pre-drug level | ipsilateral paw withdrawal latency (PWL) to radiant heat (humanized MRGPRX1 mice [10]; 2 hours post-drug on day 26 post-injury): significantly increased ipsilateral PWLs from pre-drug level | contralateral hind paw PWL (humanized MRGPRX1 mice [10]; after drug treatment): no significant change of PWLs

Structure (SMILES): CCOc1ccccc1NC(=O)c1ccccc1NS(=O)(=O)C1CC1 [ML382, 2-[(Cyclopropylsulfonyl)amino]-N-(2-ethoxyphenyl)benzamide]
pain hypersensitivity after injury (MRGPRX1 [11]; intrathecal injection): inhibit pain hypersensitivity after injury | itch side effects (MRGPRX1 [11]; systemic administration): did not elicit itch side effects

— article PMC9176367 (Journal of medicinal chemistry, 2022)
